Data as given in ChEMBL document CHEMBL5385966, “Synthesis and biological evaluation of new naphthalimide-thiourea derivatives as potent antimicrobial agents active against multidrug-resistant Staphylococcus aureus and Mycobacterium tuberculosis” (RSC Med Chem, 2024).
Values after ≈ are worked out from the molar mass of the structure shown. Active and inactive are the calls of the source. The calls are words filed in the database; no cut-off is given here.

Tests used:
[1] = tested on: Mycolicibacterium fortuitum; assay: Antimycobacterial activity against Mycobacterium fortuitum ATCC 6841 assessed as bacterial growth inhibition incubated for 72 hrs by resazurin dye based broth microdilution method; format: functional, organism-based
Outline: (§1)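 Broth microdilution in Middlebrook 7H9 with 10% ADC-Tween-80 (0.2% glycerol, 0.05% Tween-80), inoculum ~10⁶ cfu/mL. Compounds came from 10 mg/mL DMSO stocks and were tested as two-fold serial dilutions at 37 °C, 7 days for M. tuberculosis H37Rv and 72 h for NTM. Growth was read visually with PrestoBlue resazurin dye; MIC was the lowest concentration preventing growth. Triplicate determinations, each in duplicate.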

[2] = tested on: Staphylococcus aureus; assay: Antibacterial activity against methicillin/ceftriaxone/meropenem/gentamycin/linezolid-resistant Staphylococcus aureus NRS10119 clinical isolate assessed as bacterial growth inhibition incubated for 16 to 18 hrs by CLSI based antibiotic susceptibility testing method; format: functional; settings: time 16-18 hrs
Outline: (§2)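 Broth microdilution in cation-adjusted Mueller-Hinton broth. Compounds were tested at […], with levofloxacin as reference and medium-only controls. Plates were incubated at 37 °C for 16-18 h. MIC was the lowest concentration with no visible growth; three independent determinations, each in duplicate.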

[3] = tested on: Staphylococcus aureus; assay: Antibacterial activity against methicillin/ceftriaxone-resistant Staphylococcus aureus NRS10194 clinical isolate assessed as bacterial growth inhibition incubated for 16 to 18 hrs by CLSI based antibiotic susceptibility testing method; format: functional; settings: time 16-18 hrs; outline: as §2
[4] = tested on: Staphylococcus aureus; assay: Antibacterial activity against methicillin/ceftriaxone/meropenem-resistant Staphylococcus aureus NRS10192 clinical isolate assessed as bacterial growth inhibition incubated for 16 to 18 hrs by CLSI based antibiotic susceptibility testing method; format: functional; settings: time 16-18 hrs; outline: as §2
[5] = tested on: Staphylococcus aureus; assay: Antibacterial activity against methicillin/ceftriaxone/meropenem/gentamycin/linezolid-resistant Staphylococcus aureus NRS10100 clinical isolate assessed as bacterial growth inhibition incubated for 16 to 18 hrs by CLSI based antibiotic susceptibility testing method; format: functional; settings: time 16-18 hrs; outline: as §2
[6] = Selectivity index, ratio of CC50 for African green monkey Vero cells to MIC for Staphylococcus aureus ATCC 29213; format: toxicity, cell-based; settings: read-out: Selectivity Index
[7] = tested on: Mycobacteroides chelonae; assay: Antimycobacterial activity against Mycobacteroides chelonae ATCC 35752 assessed as bacterial growth inhibition incubated for 72 hrs by resazurin dye based broth microdilution method; format: functional, organism-based; outline: as §1
[8] = tested on: Mycobacteroides abscessus; assay: Antimycobacterial activity against Mycobacterium abscessus ATCC 19977 assessed as bacterial growth inhibition incubated for 72 hrs by resazurin dye based broth microdilution method; format: functional, organism-based; outline: as §1
[9] = tested on: Staphylococcus aureus; assay: Antibacterial activity against Staphylococcus aureus ATCC 29213 assessed as bacterial growth inhibition incubated for 16 to 18 hrs by CLSI based antibiotic susceptibility testing method; format: functional; settings: time 16-18 hrs; outline: as §2
[10] = tested on: Escherichia coli; assay: Antibacterial activity against Escherichia coli ATCC 25922 assessed as bacterial growth inhibition incubated for 16 to 18 hrs by CLSI based antibiotic susceptibility testing method; format: functional, organism-based; settings: time 16-18 hrs; outline: as §2
[11] = tested on: Staphylococcus aureus; assay: Antibacterial activity against methicillin/ceftriaxone/meropenem-resistant Staphylococcus aureus NRS10198 clinical isolate assessed as bacterial growth inhibition incubated for 16 to 18 hrs by CLSI based antibiotic susceptibility testing method; format: functional; settings: time 16-18 hrs; outline: as §2
[12] = tested on: Acinetobacter baumannii; assay: Antibacterial activity against Acinetobacter baumannii BAA 1605 assessed as bacterial growth inhibition incubated for 16 to 18 hrs by CLSI based antibiotic susceptibility testing method; format: functional, organism-based; settings: time 16-18 hrs; outline: as §2
[13] = tested on: Staphylococcus aureus; assay: Antibacterial activity against methicillin/ceftriaxone/meropenem-resistant Staphylococcus aureus NRS10193 clinical isolate assessed as bacterial growth inhibition incubated for 16 to 18 hrs by CLSI based antibiotic susceptibility testing method; format: functional; settings: time 16-18 hrs; outline: as §2
[14] = tested on: Staphylococcus aureus; assay: Antibacterial activity against methicillin/ceftriaxone/meropenem-resistant Staphylococcus aureus NRS10129 clinical isolate assessed as bacterial growth inhibition incubated for 16 to 18 hrs by CLSI based antibiotic susceptibility testing method; format: functional; settings: time 16-18 hrs; outline: as §2
[15] = tested on: Staphylococcus aureus; assay: Antibacterial activity against methicillin/ceftriaxone/meropenem/gentamycin/vancomycin/teicoplanin-resistant Staphylococcus aureus VRS1 clinical isolate assessed as bacterial growth inhibition incubated for 16 to 18 hrs by CLSI based antibiotic susceptibility testing method; format: functional; settings: time 16-18 hrs; outline: as §2
[16] = tested on: Mycobacterium tuberculosis; assay: Antimycobacterial activity against Mycobacterium tuberculosis H37Rv ATCC 27294 assessed as bacterial growth inhibition incubated for 7 days by resazurin dye based broth microdilution method; format: functional; settings: H37Rv ATCC 27294, 168 h, time 7 day; outline: as §1
[17] = tested on: Staphylococcus aureus; assay: Antibacterial activity against methicillin/ceftriaxone/meropenem/vancomycin/teicoplanin-resistant Staphylococcus aureus VRS12 clinical isolate assessed as bacterial growth inhibition incubated for 16 to 18 hrs by CLSI based antibiotic susceptibility testing method; format: functional; settings: time 16-18 hrs; outline: as §2
[18] = tested on: Staphylococcus aureus; assay: Antibacterial activity against methicillin/ceftriaxone/meropenem-resistant Staphylococcus aureus NRS10186 clinical isolate assessed as bacterial growth inhibition incubated for 16 to 18 hrs by CLSI based antibiotic susceptibility testing method; format: functional; settings: time 16-18 hrs; outline: as §2
[19] = tested on: Staphylococcus aureus; assay: Antibacterial activity against methicillin/ceftriaxone/meropenem/vancomycin/teicoplanin-resistant Staphylococcus aureus VRS4 clinical isolate assessed as bacterial growth inhibition incubated for 16 to 18 hrs by CLSI based antibiotic susceptibility testing method; format: functional; settings: time 16-18 hrs; outline: as §2
[20] = tested on: Pseudomonas aeruginosa; assay: Antibacterial activity against Pseudomonas aeruginosa ATCC 27853 assessed as bacterial growth inhibition incubated for 16 to 18 hrs by CLSI based antibiotic susceptibility testing method; format: functional, organism-based; settings: time 16-18 hrs; outline: as §2
[21] = tested on: Staphylococcus aureus; assay: Antibacterial activity against methicillin/ceftriaxone/meropenem-resistant Staphylococcus aureus NRS10191 clinical isolate assessed as bacterial growth inhibition incubated for 16 to 18 hrs by CLSI based antibiotic susceptibility testing method; format: functional; settings: time 16-18 hrs; outline: as §2
[22] = tested on: Klebsiella pneumoniae; assay: Antibacterial activity against Klebsiella pneumoniae BAA 1705 assessed as bacterial growth inhibition incubated for 16 to 18 hrs by CLSI based antibiotic susceptibility testing method; format: functional, organism-based; settings: time 16-18 hrs; outline: as §2
[23] = tested on: Staphylococcus aureus; assay: Antibacterial activity against methicillin-sensitive Staphylococcus aureus ATCC 29213 clinical isolate assessed as bacterial growth inhibition incubated for 16 to 18 hrs by CLSI based antibiotic susceptibility testing method; format: functional; settings: time 16-18 hrs; outline: as §2
[24] = Cytotoxicity against African green monkey Vero cells by MTT assay; format: toxicity, cell-based; settings: chlorocebus sabaeus
Outline: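 Vero cells were seeded at ~10³ per well at 37 °C, 5% CO2. After 24 h, compounds were added at 5-100 mg/L for 72 h. […] was added for 4 h, formazan was dissolved in DMSO and read at 540 nm. CC50 was taken as the lowest concentration reducing viability by 50%; doxorubicin was the positive control; triplicate.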

Row | SMILES | growth inhibition (GI) [1] | MIC [2] [µg/mL] | MIC [3] [µg/mL] | MIC [4] [µg/mL] | MIC [5] [µg/mL] | selectivity ratio [6] | growth inhibition (GI) [7] | growth inhibition (GI) [8] | MIC [9] [µg/mL] | growth inhibition (GI) [10] | MIC [11] [µg/mL] | growth inhibition (GI) [12] | MIC [13] [µg/mL] | MIC [14] [µg/mL] | MIC [15] [µg/mL] | MIC [16] [µg/mL] | MIC [17] [µg/mL] | MIC [18] [µg/mL] | MIC [19] [µg/mL] | growth inhibition (GI) [20] | also measured
1 | O=C(CN1C(=O)c2cccc3cccc(c23)C1=O)N1CCC(NC(=S)Nc2ccccc2)CC1 | inactive | 0.25 (≈ 0.529 µM) | 1 (≈ 2.12 µM) | 0.25 (≈ 0.529 µM) | 1 (≈ 2.12 µM) | > 200 | inactive | inactive | 0.5 (≈ 1.06 µM) | inactive | 0.25 (≈ 0.529 µM) | inactive | 0.25 (≈ 0.529 µM) | 1 (≈ 2.12 µM) | 0.5 (≈ 1.06 µM) | > 64 | 0.5 (≈ 1.06 µM) | 0.25 (≈ 0.529 µM) | 0.25 (≈ 0.529 µM) | inactive | MIC [21]: 0.25 µg/mL (≈ 0.529 µM); growth inhibition (GI) [22]: inactive; MIC [23]: 1 µg/mL (≈ 2.12 µM); CC50 [24]: > 100 µg/mL
2 | O=C(CN1C(=O)c2cccc3cccc(c23)C1=O)N1CCC(NC(=S)NC2CCCCC2)CC1 | inactive | 0.125 (≈ 0.261 µM) | 0.125 (≈ 0.261 µM) | 0.125 (≈ 0.261 µM) | 0.125 (≈ 0.261 µM) | > 800 | inactive | inactive | 0.125 (≈ 0.261 µM) | inactive | 0.125 (≈ 0.261 µM) | inactive | 0.125 (≈ 0.261 µM) | 0.125 (≈ 0.261 µM) | 0.125 (≈ 0.261 µM) | > 64 | 0.125 (≈ 0.261 µM) | 0.125 (≈ 0.261 µM) | 0.125 (≈ 0.261 µM) | inactive | MIC [21]: 0.125 µg/mL (≈ 0.261 µM); growth inhibition (GI) [22]: inactive; MIC [23]: 0.125 µg/mL (≈ 0.261 µM); CC50 [24]: > 100 µg/mL
3 | O=C(CN1C(=O)c2cccc3cccc(c23)C1=O)NC1CCN(C(=S)Nc2ccccc2)CC1 | inactive | 2 (≈ 4.23 µM) | 4 (≈ 8.46 µM) | 1 (≈ 2.12 µM) | 4 (≈ 8.46 µM) | > 50 | inactive | inactive | 4 (≈ 8.46 µM) | inactive | 2 (≈ 4.23 µM) | inactive | 2 (≈ 4.23 µM) | 4 (≈ 8.46 µM) | 2 (≈ 4.23 µM) | > 64 | 4 (≈ 8.46 µM) | 2 (≈ 4.23 µM) | 2 (≈ 4.23 µM) | inactive | MIC [21]: 2 µg/mL (≈ 4.23 µM); growth inhibition (GI) [22]: inactive; MIC [23]: 4 µg/mL (≈ 8.46 µM); CC50 [24]: > 200 µg/mL
4 | O=C(CN1C(=O)c2cccc3cccc(c23)C1=O)NC1CCN(C(=S)NC2CCCCC2)CC1 | inactive | 0.125 (≈ 0.261 µM) | 0.25 (≈ 0.522 µM) | 0.25 (≈ 0.522 µM) | 0.25 (≈ 0.522 µM) | > 40 | inactive | inactive | 0.25 (≈ 0.522 µM) | inactive | 0.25 (≈ 0.522 µM) | inactive | 0.125 (≈ 0.261 µM) | 0.5 (≈ 1.04 µM) | 0.5 (≈ 1.04 µM) | > 64 | 0.25 (≈ 0.522 µM) | 0.125 (≈ 0.261 µM) | 0.25 (≈ 0.522 µM) | inactive | MIC [21]: 0.125 µg/mL (≈ 0.261 µM); growth inhibition (GI) [22]: inactive; MIC [23]: 0.25 µg/mL (≈ 0.522 µM); CC50 [24]: > 10 µg/mL
